In ChEMBL document CHEMBL2046306, “Synthesis of 6-substituted 9-methoxy-11H-indeno[1,2-c]quinoline-11-one derivatives as potential anticancer agents” (Bioorg Med Chem, 2012):

Legend:
NCI-H460 [1] = experiment: Antiproliferative activity against human NCI-H460 cells assessed as growth at 100 uM after 48 hrs by alamar blue assay; assay type: functional; conditions: NCI-H460, 48 h, read-out: Activity
Method in brief: (§1)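 Single-dose prescreen in a three-line NCI panel (NCI-H460, MCF7, SF-268). Cells were inoculated and preincubated on microtiter plates, then exposed to test agent at 100 μM for 48 h. Alamar blue end-point. Growth is expressed as percent of untreated control cells.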

MCF7 = experiment: Antiproliferative activity against human MCF7 cells assessed as growth at 100 uM after 48 hrs by alamar blue assay; assay type: functional; conditions: MCF7, 48 h, read-out: Activity; method in brief: as §1
SF-268 = experiment: Antiproliferative activity against human SF268 cells assessed as growth at 100 uM after 48 hrs by alamar blue assay; assay type: functional; conditions: SF-268, 48 h, read-out: Activity; method in brief: as §1
CCRF-CEM = experiment: Growth inhibition of human CCRF-CEM cells after 48 hrs by sulforhodamine B assay; assay type: functional
Method in brief: (§2)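 NCI 60-line screen. Cells grown in RPMI 1640 with 5% FBS and 2 mM L-glutamine, seeded at 5000–40,000 cells/well, preincubated 24 h at 37 °C. Five 10-fold dilutions added, highest well concentration 10E-4 M. Incubated 48 h in 5% CO₂ at 100% humidity. Sulforhodamine B read-out by optical density; GI50 taken from dose-response curves versus control.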

SR = experiment: Growth inhibition of human SR cells after 48 hrs by sulforhodamine B assay; assay type: functional
Method in brief: (§3)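 NCI 60-line screen. Cells grown in RPMI 1640 with 5% FBS and 2 mM L-glutamine, seeded at 5000-40,000 cells/well and preincubated 24 h at 37 °C. Compounds added at five 10-fold dilutions, highest well concentration 10E-4 M. Exposure 48 h in 5% CO2 at 100% humidity. Endpoint is sulforhodamine B with optical density read-out. GI50 is the concentration giving 50% growth inhibition versus control.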

A549 = experiment: Growth inhibition of human A549 cells after 48 hrs by sulforhodamine B assay; assay type: functional, cell-based; conditions: A549, 48 h; method in brief: as §2
HCT-116 = experiment: Growth inhibition of human HCT116 cells after 48 hrs by sulforhodamine B assay; assay type: functional; conditions: HCT-116, 48 h; method in brief: as §2
U-251 = experiment: Growth inhibition of human U251 cells after 48 hrs by sulforhodamine B assay; assay type: functional; conditions: U-251, 48 h; method in brief: as §3
SK-MEL-5 = experiment: Growth inhibition of human SK-MEL-5 cells after 48 hrs by sulforhodamine B assay; assay type: functional; conditions: SK-MEL-5, 48 h; method in brief: as §3
IGROV-1 = experiment: Growth inhibition of human IGROV1 cells after 48 hrs by sulforhodamine B assay; assay type: functional; conditions: IGROV-1, 48 h; method in brief: as §2
RXF 393 = experiment: Growth inhibition of human RXF393 cells after 48 hrs by sulforhodamine B assay; assay type: functional; conditions: RXF 393, 48 h; method in brief: as §3
DU-145 = experiment: Growth inhibition of human DU145 cells after 48 hrs by sulforhodamine B assay; assay type: functional; conditions: DU-145, 48 h; method in brief: as §2
[2] = Growth inhibition of human Hs 578T cells after 48 hrs by sulforhodamine B assay; assay type: functional; method in brief: as §2
NCI-H460 [3] = experiment: Growth inhibition of human NCI-H460 cells after 48 hrs by sulforhodamine B assay; assay type: functional; conditions: NCI-H460, 48 h; method in brief: as §2

| SMILES | growth at 100 µM (NCI-H460 [1]) [%] | growth at 100 µM (MCF7) [%] | growth at 100 µM (SF-268) [%] | GI50 (CCRF-CEM) [µM] | GI50 (SR) [µM] | GI50 (A549) [µM] | GI50 (HCT-116) [µM] | GI50 (U-251) [µM] | GI50 (SK-MEL-5) [µM] | GI50 (IGROV-1) [µM] | GI50 (RXF 393) [µM] | GI50 (DU-145) [µM] | GI50 [2] [µM] | IC50 (A549) [µM] | GI50 (NCI-H460 [3]) [µM] |
| --- | --- | --- | --- | --- | --- | --- | --- | --- | --- | --- | --- | --- | --- | --- | --- |
| COc1ccc2c(c1)C(=O)c1c-2c(Nc2ccc(Cl)cc2)nc2ccccc12 | 10 | 96 | 42 | 15.1 | 15.1 | 15.1 | 15.1 | 15.1 | 15.1 | 15.1 | 15.1 | 15.1 | 15.1 |  |  |
| COc1ccc2c(c1)C(=O)c1c-2c(Nc2ccc(F)cc2F)nc2ccccc12 | 96 | 99 | 68 |  |  |  |  |  |  |  |  |  |  |  |  |
| COc1ccc(Nc2nc3ccccc3c3c2-c2ccc(OC)cc2C3=O)cc1 | 69 | 74 | 65 |  |  |  |  |  |  |  |  |  |  |  |  |
| COc1ccc2c(c1)C(=O)c1c-2c(Nc2ccc(C(C)=O)cc2)nc2ccccc12 | 18 | 61 | 11 | 39.8 | 39.8 | 39.8 | 39.8 | 39.8 | 39.8 | 39.8 | 39.8 | 39.8 | 39.8 |  |  |
| COc1ccc(Nc2nc3ccccc3c3c2-c2ccc(OC)cc2C3=O)c(OC)c1 | 110 | 103 | 107 |  |  |  |  |  |  |  |  |  |  |  |  |
| CN(C)CCCOc1ccc(-c2nc3ccc(OCCCN(C)C)cc3c3c2-c2ccc(OCCCN(C)C)cc2C3=O)cc1 |  |  |  |  |  |  |  |  |  |  |  |  |  | 0.68 |  |
| COc1ccc2c(c1)/C(=N\OC(C)=O)c1c-2c(Nc2ccc(/C(C)=N/OC(C)=O)cc2)nc2ccccc12 | 37 | 24 | 36 | 52.5 | 52.5 | 52.5 | 52.5 | 52.5 | 52.5 | 52.5 | 52.5 | 52.5 | 52.5 |  |  |
| COc1ccc2c(c1)/C(=N\OCCCN)c1c-2c(N2CCNCC2)nc2ccccc12 |  |  |  |  |  |  |  |  |  |  |  |  |  | 0.64 |  |
| COc1ccc2c(c1)/C(=N\O)c1c-2c(Nc2cccc(/C(C)=N/O)c2)nc2ccccc12 | 11 | 84 | 66 | 28.2 | 28.2 | 28.2 | 28.2 | 28.2 | 28.2 | 28.2 | 28.2 | 28.2 | 28.2 |  |  |
| COc1ccc2c(c1)/C(=N\O)c1c-2c(Nc2ccc(/C(C)=N/O)cc2)nc2ccccc12 | 0 | 1 | 2 | 4.17 | 1.48 | 1.45 | 1.48 | 2.29 | 3.8 | 15.1 | < 0.01 | 2.04 | 7.08 |  | 29.5 |
| COc1ccc2c(c1)C(=O)c1c-2c(Nc2cccc(C(C)=O)c2)nc2ccccc12 | 0 | 17 | 7 | 12.9 | 21.4 | 17.7 | 2.63 | 3.09 | 5.25 | 3.63 | 9.77 | 11.8 | 3.16 |  | 23.5 |
| COc1ccc2c(c1)C(=O)c1c-2c(NCCN(C)C)nc2ccccc12 | 0 | 0 | 6 | 3.47 | 3.47 | 3.47 | 3.47 | 3.47 | 3.47 | 3.47 | 3.47 | 3.47 | 3.47 |  |  |
| COc1cccc(Nc2nc3ccccc3c3c2-c2ccc(OC)cc2C3=O)c1 | 83 | 79 | 87 |  |  |  |  |  |  |  |  |  |  |  |  |
| COc1ccc2c(c1)C(=O)c1c-2c(Nc2ccc(F)c(F)c2)nc2ccccc12 | 96 | 106 | 69 |  |  |  |  |  |  |  |  |  |  |  |  |
| CO/N=C1/c2cc(OC)ccc2-c2c(Nc3cccc(/C(C)=N/OC)c3)nc3ccccc3c21 | 82 | 80 | 92 |  |  |  |  |  |  |  |  |  |  |  |  |
| COc1ccc2c(c1)C(=O)c1c-2c(Nc2ccc(OC)c(OC)c2)nc2ccccc12 | 68 | 90 | 41 |  |  |  |  |  |  |  |  |  |  |  |  |
| COc1ccc2c(c1)/C(=N\OC(C)=O)c1c-2c(Nc2cccc(/C(C)=N/OC(C)=O)c2)nc2ccccc12 | 96 | 32 | 43 | 53.7 | 53.7 | 53.7 | 53.7 | 53.7 | 53.7 | 53.7 | 53.7 | 53.7 | 53.7 |  |  |
| CO/N=C1/c2cc(OC)ccc2-c2c(Nc3ccc(/C(C)=N/OC)cc3)nc3ccccc3c21 | 112 | 89 | 108 |  |  |  |  |  |  |  |  |  |  |  |  |
